From paper PMC5472421 (Drug Design, Development and Therapy, 2017)
One block for each compound: values may come before it.

How the values were obtained:
[1] = type: in vivo, rat; settings: 4 h after oral DFP-11207 53.4 mg/kg
Outline: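 AZ521 xenograft-bearing nude rats received 53.4 mg/kg (75 μmol/kg) test compound orally and were killed at 1, 2, 4, 8 and 12 h. Serum, small intestine and tumour were taken. Tissues were homogenised in 10 mM potassium phosphate-buffered saline (pH 7.2) and spun at 9,000× g for 30 min. Supernatants were extracted with 4 volumes of ethyl acetate, dried at 40°C, redissolved, and assayed for CTA and 5-FU by HPLC.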

[2] = test system: CYP1A2, CYP2A6, CYP2E1, CYP3A4; type: in vitro ADME; settings: 100 µM inhibitor; EM-FU 1 mM; human liver microsomes
CoLo320DM cells = type: cell-based, human; settings: 1-100 µM, 1 µM [6-3H] 5-FU, 37°C, 45 min
Outline: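 CoLo320DM cells in RPMI-1640 were incubated at 37°C for 45 min with 1 μM [6-3H]5-FU (37 kBq), alone or with 1–100 μM test compound or CTA. Acid was added and the mixture centrifuged. The neutralised acid-soluble fraction was run on silica TLC and the FUMP spot counted. RNA-incorporated label in the precipitate was extracted by the Schneider method. Results are means of duplicate assays.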

[3] = molecular target: T1, orotate phosphoribosyltransferase (OPRT) (Homo sapiens, UniProt P11172); settings: cited from earlier work
T1 sequence (P11172 1-480): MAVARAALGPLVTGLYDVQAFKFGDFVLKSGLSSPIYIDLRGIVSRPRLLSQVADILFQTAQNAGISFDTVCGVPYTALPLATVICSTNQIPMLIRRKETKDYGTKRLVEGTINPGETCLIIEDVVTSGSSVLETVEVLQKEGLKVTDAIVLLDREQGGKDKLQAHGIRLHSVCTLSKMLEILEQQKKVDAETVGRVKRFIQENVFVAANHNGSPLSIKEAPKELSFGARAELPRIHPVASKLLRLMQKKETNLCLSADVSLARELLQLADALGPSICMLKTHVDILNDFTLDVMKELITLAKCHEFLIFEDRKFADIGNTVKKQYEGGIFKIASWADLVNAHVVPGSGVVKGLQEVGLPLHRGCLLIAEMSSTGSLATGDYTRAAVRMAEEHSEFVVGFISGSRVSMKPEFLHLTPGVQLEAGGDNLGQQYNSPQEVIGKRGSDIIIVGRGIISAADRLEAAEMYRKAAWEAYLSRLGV

[4] = Conversion of EM-FU to 5-FU by rat liver microsomes; type: in vitro ADME; settings: 1 mM, 60 min
Outline: (§1)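 EM-FU (1 mM) was incubated for 60 min with liver microsomes (0.85 mg protein) from each species, with tegafur as positive control. 5-FU formed was quantified by HPLC. Assays were run in triplicate and reported as mean ± SD.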

[5] = Conversion of EM-FU to 5-FU by monkey liver microsomes; type: in vitro ADME; settings: 1 mM, 60 min
Outline: as §1

[6] = type: in vitro ADME; settings: rat serum, liver and small intestine homogenates
Outline: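 Test compound (1 mM) was incubated at 37°C with rat serum or 20% (w/v) liver or small-intestine homogenates for 10, 20, 30 and 60 min. Reactions were stopped with 10% TCA and spun at 3,000× g for 10 min. Supernatants were neutralised with 2 M KOH, and EM-FU, CDHP, CTA and 5-FU were measured by HPLC. Results are means of duplicate assays.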

[7] = Conversion of EM-FU to 5-FU by human liver microsomes; type: in vitro ADME; settings: 1 mM, 60 min
Outline: as §1

[8] = Conversion of EM-FU to 5-FU by dog liver microsomes; type: in vitro ADME; settings: 1 mM, 60 min
Outline: as §1

Compound: O=c1[nH]cc(F)c(=O)[nH]1 [5-FU, 5-Fluorouracil]
5-FU level in small intestine compared with CTA [1]: almost equal level | 5-FU levels in blood and tumor compared with CTA [1]: much higher than CTA

Compound: toleandomycin
Inhibition of the conversion of EM-FU to 5-FU [2]: strongly inhibited

Compound: O=c1ccc2ccccc2o1 [coumarin]
Inhibition of the conversion of EM-FU to 5-FU [2]: strongly inhibited

Compound: O=C(O)c1cc(O)nc(O)c1 [CTA, citrazinic acid]
Inhibition of incorporation of 5-FU into RNA (CoLo320DM cells): did not inhibit | Inhibition of intracellular phosphorylation of 5-FU (CoLo320DM cells): did not inhibit | Inhibition of OPRT activity (5-FU phosphorylation) in cell-free tumor extract [3]: strongly inhibit

Compound: CCOCn1cc(F)c(=O)[nH]c1=O [EM-FU, 1-ethoxymethyl-5-fluorouracil]
Conversion rate of EM-FU to 5-FU [4]: 30 to 60 pmol/min/mg | Conversion rate of EM-FU to 5-FU [5]: 30 to 60 pmol/min/mg | Production of 5-FU from EM-FU by this enzymatic reaction [6]: not produced | Conversion rate of EM-FU to 5-FU [7]: 30 to 60 pmol/min/mg | Conversion rate of EM-FU to 5-FU [8]: lowest conversion rate

The remaining lines, values ahead:

Inhibition of the conversion of EM-FU to 5-FU [2]: strongly inhibited
Compound: O=c1cc(-c2ccccc2)oc2c1ccc1ccccc12 [α-naphthoflavone]

Inhibition of the conversion of EM-FU to 5-FU [2]: strongly inhibited
Compound: O=[N+]([O-])c1ccc(O)cc1 [p-nitrophenol]
